One assay has as its system U87 glioma cells. As to the kind of experiment: Cell death assay: lactate dehydrogenase. It is filed as cell-based. The note with it: LDH assay, human U87 glioma cells; concentration and time given in the cell. Put shortly: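 U87 glioma cells plated at ten thousand per well and exposed to test compound for 24–48 h at 37°C, 5% CO2. Cell death read as cytosolic LDH released from dying cells, measured with a commercial LDH kit per the manufacturer's protocol.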

The next assay has as its target T1, trypsin (Bos taurus, UniProt P00760).
T1 sequence (P00760 24-246): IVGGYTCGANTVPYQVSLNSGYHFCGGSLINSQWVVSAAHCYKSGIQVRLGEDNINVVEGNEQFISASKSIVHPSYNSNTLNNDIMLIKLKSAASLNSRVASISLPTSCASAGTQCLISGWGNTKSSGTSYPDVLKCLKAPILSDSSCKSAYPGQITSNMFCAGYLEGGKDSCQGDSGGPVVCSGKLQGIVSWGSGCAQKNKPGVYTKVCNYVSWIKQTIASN
As to the kind of experiment: Trypsin enzymatic inhibition assay. It is filed as biochemical. Put shortly:
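Chromogenic substrate level was chosen from the Km determination. Rate of absorbance change at 405 nm was recorded immediately after enzyme addition. Velocities at various inhibitor concentrations were fitted to a 4-parameter logistic equation.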

The target of another assay is tPA (Homo sapiens, UniProt P00750). The note with it: read-out: tPA IC50; cited from earlier work.
Assay [1] addresses T2, plasmin (Homo sapiens, UniProt P00747). The note with it: read-out: plasmin IC50; cited from earlier work.
In assay [2] the test system is human malignant glioma cells. The note with it: cited from earlier work.
Assay [3] has as its target T2, plasmin. As to the kind of experiment: Plasmin enzymatic inhibition assay. It is filed as biochemical.
Setting [4] is: read-out: Plasmin IC50, 22°C, pH 7.4, substrate tosyl-Gly-Pro-Lys-pNA.

Molecules are shown by their SMILES. “And” between values parts separate entries of the source, which are not always exact repeats. Equal values may be shown once. “Also recorded” adds a separate entry of the source. Read-outs that look alike come from different tables or passages of the source. Some results are limits rather than exact numbers.

T2 sequence (P00747 581-810 limits assumed, species assumed): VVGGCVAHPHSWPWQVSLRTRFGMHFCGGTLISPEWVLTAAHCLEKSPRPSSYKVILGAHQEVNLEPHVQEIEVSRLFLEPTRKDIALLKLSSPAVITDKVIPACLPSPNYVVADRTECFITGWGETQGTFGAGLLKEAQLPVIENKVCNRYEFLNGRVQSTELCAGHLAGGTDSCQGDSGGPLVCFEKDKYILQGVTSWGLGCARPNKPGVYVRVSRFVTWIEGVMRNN
T2 sequence (P00747 97-580 partner limits assumed, species assumed): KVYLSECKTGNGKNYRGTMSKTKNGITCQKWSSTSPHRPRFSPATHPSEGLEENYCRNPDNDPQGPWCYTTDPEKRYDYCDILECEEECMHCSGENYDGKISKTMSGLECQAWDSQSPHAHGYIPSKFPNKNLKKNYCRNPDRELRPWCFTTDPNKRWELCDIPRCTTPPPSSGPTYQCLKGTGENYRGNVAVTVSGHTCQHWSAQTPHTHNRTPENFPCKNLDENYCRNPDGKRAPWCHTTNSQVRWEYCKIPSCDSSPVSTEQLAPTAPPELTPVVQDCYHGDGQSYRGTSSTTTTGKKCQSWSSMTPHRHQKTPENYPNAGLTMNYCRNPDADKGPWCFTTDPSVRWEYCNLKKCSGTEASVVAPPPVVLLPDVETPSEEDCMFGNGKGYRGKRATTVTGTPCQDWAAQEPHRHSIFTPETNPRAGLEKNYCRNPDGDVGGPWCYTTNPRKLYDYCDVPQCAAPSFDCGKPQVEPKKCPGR
Sequence of tPA (P00750 36-562, species assumed): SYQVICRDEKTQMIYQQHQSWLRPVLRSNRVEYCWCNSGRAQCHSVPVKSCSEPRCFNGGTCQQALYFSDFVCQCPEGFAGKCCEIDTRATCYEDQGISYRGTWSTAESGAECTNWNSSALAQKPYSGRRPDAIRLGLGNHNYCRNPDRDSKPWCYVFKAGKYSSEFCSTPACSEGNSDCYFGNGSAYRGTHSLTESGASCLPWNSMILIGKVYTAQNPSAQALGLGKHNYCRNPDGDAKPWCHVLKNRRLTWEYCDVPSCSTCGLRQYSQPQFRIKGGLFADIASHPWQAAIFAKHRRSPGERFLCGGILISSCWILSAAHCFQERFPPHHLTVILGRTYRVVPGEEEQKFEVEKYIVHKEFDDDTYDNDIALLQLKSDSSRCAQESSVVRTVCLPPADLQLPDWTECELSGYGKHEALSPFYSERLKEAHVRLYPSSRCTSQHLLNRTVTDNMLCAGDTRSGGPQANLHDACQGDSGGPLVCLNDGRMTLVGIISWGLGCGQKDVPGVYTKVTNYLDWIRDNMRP

As usually defined, the IC50 is the midpoint of a concentration-inhibition curve. In the case of `N/C(=N\O)c1nc(Cl)c(NCC(=O)O)nc1N` [Compound 8], the Cytoxicity result with U87 glioma cells is on record as “Not cytotoxic”. On trypsin, this compound returned a concentration for half-maximal inhibition (IC50) of more than 250 µM.

Regarding `N/C(=N\O)c1nc(Cl)c(NCC(=O)OCc2ccccc2)nc1N` [Compound 7], in the assay with U87 glioma cells, the Cytoxicity result was “Not cytotoxic”. Also, on trypsin, the half-maximal inhibitory concentration (IC50) was more than 250 µM.

As to `N=C(N)NC(=O)c1nc(Cl)c(NCC(=O)O)nc1N` [Compound 1], in the assay on U87 glioma cells, the Cytoxicity result is given as “do not demonstrate glioma cytotoxicity; also recorded: Not cytotoxic”. Also, the concentration for half-maximal inhibition (IC50) at trypsin was more than 250 µM.

As for `N=C(N)NC(=O)c1nc(Cl)c(N)nc1N` [amiloride, 3,5 diamino-6-chloro-N-(diaminomethylene) pyrazinecarboximide], the IC50 on tPA is more than 1000 µM; at trypsin, more than 250 µM; on plasmin [1], more than 1000 µM. In addition, in the assay on U87 glioma cells, the Cytoxicity is reported as 50% cytotoxic at 250μM by 24h. The “concentration causing caspase-independent, non-apoptotic cell death” value in assay [2] was ~ 200 μM.

Regarding `NC(N)=NC(=O)c1nc(Cl)c(NCC(=O)OCc2ccccc2)nc1N` [Compound 14], in the assay with U87 glioma cells, the Cytoxicity entry is “cytotoxic and 50% cytotoxic at 100μM by 24h”. Further, on trypsin, the IC50 was more than 250 µM.

In the case of `NC(=O)c1nc(Cl)c(NCC(=O)OCc2ccccc2)nc1N` [Compound 12], the Cytoxicity entry with U87 glioma cells is given as “Not cytotoxic”. Besides, the IC50 on trypsin was more than 250 µM; at plasmin [3] (setting [4]), more than 150 µM.

With `NC(N)=NC(=O)c1ncc(NCC(=O)O)nc1N` [Compound 1-H], the Cytoxicity entry with U87 glioma cells was “Not cytotoxic”. The half-maximal inhibitory concentration (IC50) at trypsin was more than 250 µM.

Regarding `N=C(N)c1ncc(NCC(=O)O)nc1N` [Compound 2-H], in the assay with U87 glioma cells, the Cytoxicity result was “Not cytotoxic”. The same compound gave an IC50 against trypsin of more than 250 µM.

On to `N/C(=N\O)c1ncc(NCC(=O)O)nc1N` [Compound 8-H], for which the Cytoxicity entry in the assay with U87 glioma cells is “Not cytotoxic”. The IC50 is more than 250 µM against trypsin and 230 µM at plasmin [3].

`N=C(N)c1nc(Cl)c(NCC(=O)O)nc1N` [Compound 2]: the Cytoxicity result in the assay on U87 glioma cells is “do not demonstrate glioma cytotoxicity; also recorded: Not cytotoxic”. Also, the half-inhibitory concentration (IC50) against trypsin and at plasmin [3] (setting [4]) was more than 250 µM each time.

On to `N=C(N)c1nc(Cl)c(NCC(=O)OCc2ccccc2)nc1N` [Compound 11], for which the Cytoxicity result in the assay with U87 glioma cells is “cytotoxic and 50% cytotoxic at 250μM by 72h”. On trypsin, this compound showed an IC50 of more than 250 µM.

Values taken from paper PMC3329872 (Bioorganic & medicinal chemistry letters, 2012).
